Assay [1] concerns the target Tubulin beta-1 chain (Homo sapiens, UniProt Q9H4B7). The assay is described as follows: Percent inhibition of tubulin polymerization at 0.3 uM concentration. The format is functional.
In assay [2] the test system is KB. Nature of the assay: Concentration required to inhibit tumor cell growth in KB-8-5 cells. The format is functional, cell-based, Homo sapiens. The method in brief: (§1)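 Cytotoxicity was measured in paclitaxel-sensitive KB-3-1 cells and in KB-8-5 and KB-V1 cells, which express moderate and high P-glycoprotein respectively. Result is the average IC50 (nM) ± SEM; SEM is omitted where it is below 10% of the average.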

Assay [3] has as its system KB. The assay is described as follows: Concentration required to inhibit tumor cell growth in KB-V1 cells. As to conditions: Homo sapiens. The format is functional, cell-based. The method in brief: as §1
Assay [4] is described as follows: Concentration required to inhibit tumor cell growth in KB-3-1 cells. The format is functional, cell-based, Homo sapiens. Summed up:
as §1

The values below come from ChEMBL document CHEMBL1138753, “Synthesis and biological activity of analogues of the antimicrotubule agent N,beta,beta-trimethyl-L-phenylalanyl-N(1)-[(1S,2E)-3-carboxy-1-isopropylbut-2-enyl]- N(1),3-dimethyl-L-valinamide (HTI-286)” (J Med Chem, 2004).

Chain of Tubulin beta-1 chain (Q9H4B7 whole entry): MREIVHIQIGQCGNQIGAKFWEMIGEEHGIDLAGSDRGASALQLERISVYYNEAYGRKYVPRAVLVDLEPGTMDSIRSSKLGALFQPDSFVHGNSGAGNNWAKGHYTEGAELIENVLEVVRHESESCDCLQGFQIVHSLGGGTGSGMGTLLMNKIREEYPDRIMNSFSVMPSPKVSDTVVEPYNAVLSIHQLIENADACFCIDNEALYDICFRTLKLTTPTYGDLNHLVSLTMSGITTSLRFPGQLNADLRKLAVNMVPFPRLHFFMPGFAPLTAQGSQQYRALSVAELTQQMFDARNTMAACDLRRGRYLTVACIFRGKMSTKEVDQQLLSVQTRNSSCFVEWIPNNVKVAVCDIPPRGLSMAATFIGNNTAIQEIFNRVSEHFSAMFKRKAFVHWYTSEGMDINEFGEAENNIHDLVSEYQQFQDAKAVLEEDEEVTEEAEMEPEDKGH

In assay [1], `CS[C@H](C(=O)N[C@H](C(=O)N(C)[C@H](/C=C(\C)C(=O)O)C(C)C)C(C)(C)C)C(C)(C)c1ccccc1` yielded an inhibition of 79%. Besides, the IC50 was 1150 nM in assay [2] (Homo sapiens, KB); above 6000 nM in assay [3]; 691 nM in assay [4] (Homo sapiens, KB 3-1).
Taken in the same sequence, the figures for `CN[C@H](C(=O)N[C@@H](C(=O)N(C)[C@H](/C=C(\C)C(=O)O)C(C)C)C(C)(C)C)C(C)(C)c1ccccc1` were 1%, above 3000 nM, above 3000 nM and above 3000 nM.
Compound `C/C(=C\[C@H](C(C)C)N(C)C(=O)[C@@H](NC(=O)[C@@H](NCC(=O)O)C(C)(C)c1ccccc1)C(C)(C)C)C(=O)O` came in with an inhibition in assay [1] of 35%. The IC50 is above 3000 nM in assay [2] (Homo sapiens, KB); above 3000 nM in assay [3]; above 3000 nM in assay [4] (Homo sapiens, KB 3-1).
`CN[C@H](C(=O)N[C@H](C(=O)N(C)[C@H](/C=C(\C)C(=O)O)C(C)C)C(C)(C)C)C(C)(C)O` registered an inhibition in assay [1] of 40%. The IC50 in assay [2] (Homo sapiens, KB) is 293 nM; in assay [3] it was above 3000 nM; in assay [4] (Homo sapiens, KB 3-1), 151 nM.
Taken in the same sequence, the figures for `CN[C@H](C(=O)N[C@H](C(=O)N(C)[C@H](/C=C(\C)C(=O)O)C(C)C)C(C)(C)C)C1(c2ccccc2)CC1` were 99%, 57 nM, 1660 nM and 27 nM.
The compound `CN[C@H](C(=O)N[C@H](C(=O)N(C)[C@H](/C=C(\C)C(=O)O)C(C)C)C(C)(C)C)C1(c2ccccc2)CCCCC1` gave an inhibition in assay [1] of 5%. The IC50 in assay [2] (Homo sapiens, KB) is 363 nM; in assay [3], above 3000 nM; in assay [4] (Homo sapiens, KB 3-1), 204 nM.
With `CS[C@@H](C(=O)N[C@H](C(=O)N(C)[C@H](/C=C(\C)C(=O)O)C(C)C)C(C)(C)C)C(C)(C)c1ccccc1`, the inhibition in assay [1] stood at 79%. Moreover, the IC50 in assay [2] (Homo sapiens, KB) was 1150 nM; in assay [3], above 6000 nM; in assay [4] (Homo sapiens, KB 3-1), 691 nM.
Turning to `CN[C@H](C(=O)N[C@H](C(=O)N(C)[C@@H](/C=C(\C)C(=O)O)C(C)C)C(C)(C)C)C(C)(C)c1ccccc1` (single isomer, unassigned), the inhibition in assay [1] was 0%. Also, the IC50 in assay [2] (Homo sapiens, KB) is 1650 nM; in assay [3] it was above 3000 nM; in assay [4] (Homo sapiens, KB 3-1), 605 nM.
The corresponding values for `CN[C@H](C(=O)N[C@@H](C)C(=O)N(C)[C@H](/C=C(\C)C(=O)O)C(C)C)C(C)(C)c1ccccc1` are 8%, 902 nM, above 3000 nM and 381 nM.
The corresponding values for `CN[C@H](C(=O)N[C@H](C(=O)N(C)[C@H](/C=C(\C)C(=O)NO)C(C)C)C(C)(C)C)C(C)(C)c1ccccc1` are 75%, 227 nM, above 3000 nM and 39 nM.
Regarding `CN[C@H](C(=O)N[C@H](C(=O)N(C)[C@H](/C=C(\C)C(=O)O)C(C)C)C(C)(C)C)C1(c2ccccc2)CCCC1`, the inhibition in assay [1] is 77%. The IC50 in assay [2] (Homo sapiens, KB) is 63 nM; in assay [3], 2660 nM; in assay [4] (Homo sapiens, KB 3-1), 59 nM.
The corresponding values for `C/C(=C\[C@H](C(C)C)N(C)C(=O)[C@@H](NC(=O)[C@@H](NCCO)C(C)(C)c1ccccc1)C(C)(C)C)C(=O)O` are 90%, 616 nM, above 3000 nM and 183 nM.
Taken in the same sequence, the figures for `CCC[C@H](NC(=O)[C@@H](NC)C(C)(C)c1ccccc1)C(=O)N(C)[C@H](/C=C(\C)C(=O)O)C(C)C` were 51%, 19 nM, 575 nM and 15 nM.
Taken in the same sequence, the figures for `CN[C@H](C(=O)N[C@H](C(=O)N(C)[C@H](/C=C(\C)C(=O)O)C(C)C)C(C)(C)C)C(C)(C)Cc1ccccc1` were 87%, 6 nM, 219 nM and 3 nM.
In assay [1], `CC[C@H](NC(=O)[C@@H](NC)C(C)(C)c1ccccc1)C(=O)N(C)[C@H](/C=C(\C)C(=O)O)C(C)C` displayed an inhibition of 73%. For the same compound, the 50% inhibitory concentration (IC50) in assay [2] (Homo sapiens, KB) was 70 nM; in assay [3] it was 1060 nM; in assay [4] (Homo sapiens, KB 3-1), 48 nM.
The corresponding values for `C/C(=C\[C@H](C(C)C)N(C)C(=O)[C@@H](NC(=O)[C@@H](N1CCCC1)C(C)(C)c1ccccc1)C(C)(C)C)C(=O)O` are 83%, 158 nM, above 3000 nM and 75 nM.
Taken in the same sequence, the figures for `CCC(CC)(c1ccccc1)[C@H](NC)C(=O)N[C@H](C(=O)N(C)[C@H](/C=C(\C)C(=O)O)C(C)C)C(C)(C)C` were 86%, 18 nM, 479 nM and 8.5 nM.
For `C/C(=C\[C@H](C(C)C)N(C)C(=O)[C@@H](NC(=O)[C@@H](N)C(C)(C)c1ccccc1)C(C)(C)C)C(=O)O` (stereo in doubt; 20) [listing 1 of 2 here], the results for the half-inhibitory concentration (IC50) in assay [2] (kb), in assay [3] and in assay [4] (kb 3-1) were 550 nM, above 3000 nM and 427 nM, respectively.
`CCCCCCCCOC(=O)/C(C)=C/[C@H](C(C)C)N(C)C(=O)[C@@H](NC(=O)[C@@H](NC)C(C)(C)c1ccccc1)C(C)(C)C` yielded an inhibition in assay [1] of 26%. In addition, the concentration for half-maximal inhibition (IC50) in assay [2] (Homo sapiens, KB) is 1630 nM; in assay [3] it was above 3000 nM; in assay [4] (Homo sapiens, KB 3-1), 150 nM.
The corresponding values for `CN[C@H](C(=O)N[C@H](C(=O)N(C)[C@H](/C=C(\C)C(=O)O)C(C)C)C(C)(C)C)[C@H](C)c1ccccc1` are 77%, 584 nM, above 3000 nM and 438 nM.
As to `CNCC(=O)N[C@H](C(=O)N[C@H](C(=O)N(C)[C@H](/C=C(\C)C(=O)O)C(C)C)C(C)(C)C)C(C)(C)c1ccccc1`, the inhibition in assay [1] worked out at 4%. The IC50 in assay [2] (Homo sapiens, KB) was 2120 nM; in assay [3], above 3000 nM; in assay [4] (Homo sapiens, KB 3-1), 1400 nM.
For the compound `C/C(=C\[C@H](C(C)C)N(C)C(=O)[C@@H](NC(=O)[C@@H](N)C(C)(C)c1ccccc1)C(C)(C)C)C(=O)O` (stereo in doubt; 63), the inhibition in assay [1] stood at 49%.
In the case of `CN[C@H](C(=O)N[C@H](C(=O)N(C)[C@H](/C=C(\C)C(=O)O)C(C)C)C(C)(C)C)C(C)(C)C`, the inhibition in assay [1] was determined as 43%. Besides, the IC50 is 180 nM in assay [2] (Homo sapiens, KB); above 3000 nM in assay [3]; 114 nM in assay [4] (Homo sapiens, KB 3-1).
The corresponding values for `C/C(=C\[C@H](C(C)C)N(C)C(=O)[C@@H](NC(=O)[C@H](Cc1ccccc1)C(C)(C)c1ccccc1)C(C)(C)C)C(=O)O` are 46%, 2240 nM, above 6000 nM and 1690 nM.
Taken in the same sequence, the figures for `CN[C@H](C(=O)N[C@H](C(=O)N(C)[C@H](/C=C(\C)C(=O)N1CCN(Cc2ccccc2)CC1)C(C)C)C(C)(C)C)C(C)(C)c1ccccc1` were 29%, 22 nM, 366 nM and 15 nM.
Consider `CO[C@H](C(=O)N[C@H](C(=O)N(C)[C@H](/C=C(\C)C(=O)O)C(C)C)C(C)(C)C)C(C)(C)c1ccccc1`, for which the inhibition in assay [1] turned out to be 54%. Also, the IC50 is 1230 nM in assay [2] (Homo sapiens, KB); above 3000 nM in assay [3]; 1420 nM in assay [4] (Homo sapiens, KB 3-1).
Consider `CCN[C@H](C(=O)N[C@H](C(=O)N(C)[C@H](/C=C(\C)C(=O)O)C(C)C)C(C)(C)C)C(C)(C)c1ccccc1`, for which the inhibition in assay [1] worked out at 96%. For the same compound, the IC50 in assay [2] (Homo sapiens, KB) amounted to 2.4 nM; in assay [3] it was 114 nM; in assay [4] (Homo sapiens, KB 3-1), 1.6 nM.
For the compound `C/C(=C\[C@H](C(C)C)N(C)C(=O)[C@@H](NC(=O)CC(C)(C)c1ccccc1)C(C)(C)C)C(=O)O`, the inhibition in assay [1] is 21%. Moreover, the IC50 in assay [2] (Homo sapiens, KB) is above 3000 nM; in assay [3] it was above 3000 nM; in assay [4] (Homo sapiens, KB 3-1), above 3000 nM.
In the case of `C=CC[C@H](C(=O)N[C@H](C(=O)N(C)[C@H](/C=C(\C)C(=O)O)C(C)C)C(C)(C)C)C(C)(C)c1ccccc1`, in assay [1], the inhibition stood at 63%. In addition, the IC50 in assay [2] (Homo sapiens, KB) is 1200 nM; in assay [3] it was above 6000 nM; in assay [4] (Homo sapiens, KB 3-1), 1150 nM.
Taken in the same sequence, the figures for `CN[C@H](C(=O)N[C@H](C(=O)N(C)[C@H](C[C@H](C)C(=O)O)C(C)C)C(C)(C)C)C(C)(C)c1ccccc1` were 74%, 69 nM, above 3000 nM and 48 nM.
The corresponding values for `CN[C@H](C(=O)N[C@H](C(=O)N(C)[C@H](/C=C(\C)C(=O)NCCc1ccccc1)C(C)C)C(C)(C)C)C(C)(C)c1ccccc1` are 72%, 226 nM, 1770 nM and 163 nM.
In the case of `CN[C@@H](Cc1ccccc1)C(=O)N[C@H](C(=O)N(C)[C@H](/C=C(\C)C(=O)O)C(C)C)C(C)(C)C`, the inhibition in assay [1] worked out at 66%. For the same compound, the IC50 was 646 nM in assay [2] (Homo sapiens, KB); above 3000 nM in assay [3]; 603 nM in assay [4] (Homo sapiens, KB 3-1).
Taken in the same sequence, the figures for `CN[C@H](C(=O)N[C@@H](Cc1ccccc1)C(=O)N(C)[C@H](/C=C(\C)C(=O)O)C(C)C)C(C)(C)c1ccccc1` were 40%, 2400 nM, above 3000 nM and 1320 nM.
Taken in the same sequence, the figures for `C/C(=C\[C@H](C(C)C)N(C)C(=O)[C@@H](NC(=O)[C@@H](NCc1ccccc1)C(C)(C)c1ccccc1)C(C)(C)C)C(=O)O` were 55%, 1880 nM, above 3000 nM and 1790 nM.
The corresponding values for `CC[C@@H](C(=O)N[C@H](C(=O)N(C)[C@H](/C=C(\C)C(=O)O)C(C)C)C(C)(C)C)C(C)(C)c1ccccc1` are 54%, 1200 nM, 5250 nM and 912 nM.
For the compound `C/C(=C\[C@H](C(C)C)N(C)C(=O)[C@@H](NC(=O)[C@@H](N)C(C)(C)c1ccccc1)C(C)(C)C)C(=O)O` (stereo in doubt; 20) [listing 2 of 2 here], in assay [1], the inhibition came to 95%.
